Experimental data pooled from the literature.
Each line is one published result; the experiments were not run side by side.
Target: Misshapen-like kinase 1 (MINK1, Homo sapiens, UniProt Q8N4C8)

SMILES | observed | action | method | tested at | endpoint | value
CS(=O)(=O)CCNCc1ccc(-c2ccc3ncnc(Nc4ccc(OCc5cccc(F)c5)c(Cl)c4)c3c2)o1 | cell-free assay |  |  | 0.5 µM | remaining signal | 111%
COc1cc2ncnc(Nc3ccc(Oc4ccccc4)cc3C)c2cc1OC | enzyme activity | inhibitor |  | 1 µM | inhibition | 7%
CCCOc1ccc([C@@H]2[C@@H](C(=O)O)[C@H](c3ccc4c(c3)OCO4)CN2CC(=O)Nc2c(CC)cccc2CC)cc1 | cell-free assay |  | competition with immobilised ligand | 1 µM | remaining binding | 78%
COc1cc(-c2cc(-c3ccc(N4CCNCC4)cc3)cnc2N)cc(OC)c1OC | enzyme activity | inhibitor |  | 1 µM | inhibition | 89%
COc1cc(Cl)c(C(=O)N[C@@H](CN[C@H]2CC[C@@H](N)CC2)Cc2ccc(C#N)cc2)cc1-c1ccc(CN[C@H](C)c2ccc(C)cc2)o1 | enzyme activity | inhibitor |  | 1 µM | remaining activity | 94%
Cc1noc([C@H]2C[C@@H](c3ccc(C(F)(F)F)cc3)CN(C(=O)N3CCS(=O)(=O)C3)C2)n1 | cell-free assay |  | competition with immobilised ligand | 1 µM | remaining binding | 100%
CCN(CC)CCNC(=O)c1c(C)[nH]c(/C=C2\C(=O)Nc3ccc(F)cc32)c1C | enzyme activity | inhibitor |  | 10 µM | inhibition | 94%
NS(=O)(=O)c1cc(NC(=O)Cc2ccccc2)ccc1Oc1cccc(Cl)c1 | cell-free assay |  | competition with immobilised ligand | 1 µM | remaining binding | 90%
Cc1ccc(NC(=O)c2ccc(C)c(C(F)(F)F)c2)cc1C#Cc1nn(C2CCC(O)CC2)c2ncnc(N)c12 (stereo not drawn) | cell-free assay |  |  | 10 µM | remaining signal | 25%
Nc1ncnc2occ(-c3ccc(NC(=O)Nc4cc(C(F)(F)F)ccc4F)cc3)c12 | cell-free assay | inhibitor |  | 20 µM | remaining signal | 1.5%
O=C(Nc1cnn(-c2csc(C(=O)NC3COC3)c2)c1)Nc1ccccc1Cl | enzyme activity | inhibitor |  | 5 µM | remaining activity | 79.4%
N#CCCc1ccc2c(c1)-c1[nH]c3ccc([N+](=O)[O-])cc3c1CC(=O)N2 | cell-free assay |  |  | 0.5 µM | remaining signal | 29.9%
CN(C)C1CCN(CC#Cc2nn(C3CCCC3)c3nc(NCc4ccccc4)ncc23)C1 (stereo not drawn) | enzyme activity | inhibitor | FRET | 0.1 µM | inhibition | 11%
CC/C(=N\NC(=O)NCc1cccc(O)c1)c1ccc(O)c(C)c1O | enzyme activity | inhibitor |  | 0.1 µM | inhibition | -1%
Cn1nc(C(=O)NCc2ccc(C(=O)O)cc2)cc1-c1ccc2[nH]ccc2c1 | cell-free assay |  | competition with immobilised ligand | 0.1 µM | remaining binding | 95%
C=CC(=O)Nc1cc(Nc2nccc(Nc3cc(Cl)c(F)cc3C(C)(C)O)n2)c(OC)cc1N1CC[C@@H](N(C)C)C1 | enzyme activity | inhibitor |  | 1 µM | inhibition | -3%
Oc1cccc(-c2nc(N3CCOCC3)c3oc4ncccc4c3n2)c1 | enzyme activity | inhibitor |  | 10 µM | remaining activity | 116%
CNC(=O)c1ccc(Nc2ncc(C(F)(F)F)c(NCc3nccnc3N(C)S(C)(=O)=O)n2)cc1 | cell-free assay |  | competition with immobilised ligand | 0.1 µM | remaining binding | 44%
Cc1ccc(C(=O)Nc2ccc(CN3CCN(C)CC3)c(C(F)(F)F)c2)cc1C#Cc1cnc2cccnn12 | enzyme activity | inhibitor |  | 23.5 nM | remaining activity | 45%
CCN(CC)c1ccc(C2=NNC(=O)CC2C)cc1[N+](=O)[O-] (stereo not drawn) | enzyme activity | inhibitor |  | 10 µM | remaining activity | 102%
O=S(=O)(NC1CCC(c2cc(F)ccc2F)(S(=O)(=O)c2ccc(Cl)cc2)CC1)C(F)(F)F (stereo not drawn) | cell-free assay |  | competition with immobilised ligand | 1 µM | remaining binding | 100%
CNC(=O)c1cc(Oc2ccc(NC(=O)Nc3ccc(Cl)c(C(F)(F)F)c3)cc2)ccn1 | enzyme activity | inhibitor |  | 0.3 µM | inhibition | 14%
COc1cc(Nc2cnc(C#N)c(O[C@H](C)CN(C)C)n2)ncc1-c1cnn(C)c1 | enzyme activity | inhibitor | radiometric | 1 µM | remaining activity | 90%
O=C1NC(=O)c2cc(Nc3ccc(F)cc3)c(Nc3ccc(F)cc3)cc21 | cell-free assay |  |  | 0.5 µM | remaining signal | 99%
FC(F)(F)Oc1cccc(-c2cnc3ccc(-c4ccncc4)nn23)c1 | enzyme activity | inhibitor | radiometric | 1 µM | activity vs control | 58%
Cc1ccc(Nc2nccc(N(C)c3ccc4c(C)n(C)nc4c3)n2)cc1S(N)(=O)=O | enzyme activity | inhibitor |  | 0.3 µM | inhibition | 23%
O=C(N1CCS(=O)(=O)CC1)N1C[C@H](c2ccc(OC(F)(F)F)cc2)C[C@H](c2nc(C3CC3)no2)C1 | cell-free assay |  | competition with immobilised ligand | 1 µM | remaining binding | 99%
CC(C)(C)c1nc(-c2cccc(NS(=O)(=O)c3c(F)cccc3F)c2F)c(-c2ccnc(N)n2)s1 | enzyme activity | inhibitor | radiometric | 1 µM | remaining activity | 100%
C[C@H](c1ccnc(Nc2nc3ccc(-c4cc(N(C)C)ncn4)cc3[nH]2)c1)N1CCN(C(=O)CC(F)(F)F)CC1 | cell-free assay |  | competition with immobilised ligand | 0.1 µM | remaining binding | 94%
Cc1sc(C(=O)NC2COC2)cc1-n1cc(NC(=O)Nc2c(F)cccc2Cl)cn1 | enzyme activity | inhibitor |  | 10 µM | remaining activity | 102%
